We go through 5 compounds from ChEMBL document CHEMBL1811814, “Synthesis and evaluation of indole, pyrazole, chromone and pyrimidine based conjugates for tumor growth inhibitory activities--development of highly efficacious cytotoxic agents” (Eur J Med Chem, 2010).

The GI50 is the concentration at which growth is held to half of that of the control.

What all share (assay type): functional
The test system of one assay is HL-60(TB). Description: Growth inhibition of human HL-60(TB) cells assessed tumor cell growth at 10^-5 M. The arrangement: scale not given: the % may be the effect or the level left. In outline:
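HL-60(TB), part of the 60-line panel, tested at a single concentration of 10^-5 M. The read-out is percent tumor cell growth relative to untreated growth.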

The test system of a further assay is A549. Description: Growth inhibition of human A549 cells. To be noted: for CC50: read-out: LC50 (the source's name).
In a further assay the test system is HCC 2998. The assay can be described thus: Growth inhibition of human HCC2998 cells. To be noted: for CC50: read-out: LC50 (the source's name).
The subject of the next assay is MDA-MB-231. The assay can be described thus: Growth inhibition of human MDA-MB-231 cells assessed tumor cell growth at 10^-5 M. The arrangement: scale not given: the % may be the effect or the level left. In outline: (§1)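 NCI 60-human-tumor-cell-line panel screen. Each compound was tested at a single concentration of 10^-5 M, and percent growth of tumor cells was recorded for each cell line. Growth inhibition was expressed from these percent-growth values.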

The subject of a further assay is HT-29. Description: Growth inhibition of human HT-29 cells. To be noted: for CC50: read-out: LC50 (the source's name).
Another assay deals with DU-145. Description: Growth inhibition of human DU145 cells assessed tumor cell growth at 10^-5 M. The arrangement: scale not given: the % may be the effect or the level left. In outline:
as §1

For another assay, the system named is NCI/ADR-RES. The assay can be described thus: Growth inhibition of human NCI/ADR-RES cells. To be noted: for CC50: read-out: LC50 (the source's name).
Another assay relates to SNB-75. The assay can be described thus: Growth inhibition of human SNB75 cells assessed tumor cell growth at 10^-5 M. Further details: scale not given: the % may be the effect or the level left. The method, boiled down:
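Single-dose screen at 10^-5 M across the 60 human tumor cell line panel, run to NCI standards. The value is the percent growth of each cell line in the presence of compound. Compounds active at this dose moved on to five-concentration testing (10^-4 to 10^-8 M).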

The next assay deals with MOLT-4. The assay can be described thus: Growth inhibition of human MOLT4 cells assessed tumor cell growth at 10^-5 M. Further details: scale not given: the % may be the effect or the level left. The method, boiled down: as §1
In a further assay the test system is SK-MEL-28. The assay can be described thus: Growth inhibition of human SK-MEL-28 cells. To be noted: for CC50: read-out: LC50 (the source's name).
Another assay relates to MCF7. The assay can be described thus: Growth inhibition of human MCF7 cells. To be noted: for CC50: read-out: LC50 (the source's name).

For `O=C1Nc2ccccc2/C1=C/c1cn(C(=O)c2c(Cl)cccc2Cl)c2ccccc12`, the Activity with HL-60(TB) is reported as 72.1%; with MDA-MB-231, 55%; in the assay on DU-145, 59.2%; in the assay on SNB-75, 54.6%; with MOLT-4 it was 43.9%. The 50% growth inhibitory concentration (GI50) in the assay with A549 was 3.2 µM; with HCC 2998, 6 µM; with HT-29, 3.8 µM; in the assay with NCI/ADR-RES, 3.4 µM. Further, the CC50 with A549 is over 100 µM; in the assay with HCC 2998, 52.4 µM; in the assay on HT-29 it was 54.9 µM; with NCI/ADR-RES it was over 100 µM.

With `CC1=NN(c2cccc(Cl)c2)C(=O)/C1=C\C=C\c1ccccc1`, the 50% growth inhibitory concentration (GI50) was determined as 16.2 µM with A549; 1.9 µM with HCC 2998; 2.9 µM with HT-29; 2 µM with SK-MEL-28; 1.1 µM in the assay on MCF7; 3.3 µM in the assay with NCI/ADR-RES. Also, the CC50 in the assay on A549 is over 100 µM; with HCC 2998, 6.3 µM; with HT-29, over 100 µM; in the assay on SK-MEL-28, 8.9 µM; in the assay with MCF7 it was over 100 µM; with NCI/ADR-RES it was over 100 µM. The Activity stood at 13.67% in the assay with MDA-MB-231, 112.48% in the assay on DU-145, 62.01% with SNB-75 and 28.39% with MOLT-4.

As for `O=C1/C(=C\c2coc3ccccc3c2=O)c2ccccc2N1c1c(Cl)cccc1Cl`, the Activity with HL-60(TB) is listed as 33.76%; with MDA-MB-231 it was 60.45%; in the assay with DU-145 it was 24.59%; in the assay on SNB-75, 62.74%; with MOLT-4, 19.03%. For the same compound, the concentration for 50% growth inhibition (GI50) in the assay on A549 was 4.2 µM; in the assay on HCC 2998 it was 4.2 µM; in the assay with HT-29, 3 µM; with SK-MEL-28, 3.8 µM; in the assay with MCF7, 3.2 µM; in the assay on NCI/ADR-RES it was 3.3 µM. The CC50 in the assay on A549, in the assay with HCC 2998, with HT-29, in the assay with SK-MEL-28, with MCF7 and in the assay on NCI/ADR-RES was over 100 µM in each case.

`O=C1/C(=C\c2ccccn2)c2ccccc2N1c1c(Cl)cccc1Cl`: the Activity is on record as 1.39% with HL-60(TB); 15.7% in the assay with MDA-MB-231; -0.09% in the assay on DU-145; -17.92% in the assay with SNB-75; 3.8% in the assay on MOLT-4. For the same compound, the results for the GI50 with A549, with HT-29 and in the assay on NCI/ADR-RES were 1.9 µM, 2.1 µM and 3 µM, respectively. Besides, the CC50 is 43.6 µM with A549, 9.1 µM in the assay on HT-29 and over 100 µM with NCI/ADR-RES.

For the compound `CC1=NN(c2cccc(Cl)c2)C(=O)/C1=C\c1c(O)ccc2ccccc12`, the Activity in the assay with HL-60(TB) was found to be 104.49%; in the assay on MDA-MB-231, 4.08%; with DU-145, 35.43%; in the assay on SNB-75 it was 10.3%; with MOLT-4, 44.19%. Moreover, the GI50 with A549, in the assay on HT-29 and in the assay with NCI/ADR-RES was over 100 µM each time. The CC50 with A549, in the assay on HT-29 and in the assay with NCI/ADR-RES was over 100 µM each time.
